According to ChEMBL document CHEMBL4364265, “Oridonin derivatives as potential anticancer drug candidates triggering apoptosis through mitochondrial pathway in the liver cancer cells” (Eur J Med Chem, 2019):
Active and inactive are the calls of the source. The calls are words filed in the database; no cut-off is given here.

Experiments:
[1] = tested on: HepG2; test: Induction of cell cycle arrest in human HepG2 cells assessed as accumulation at S phase at 1 uM incubated for 24 hrs by PI staining based flow cytometric analysis (reference value: 35.46%); format: functional
[2] = tested on: PLC-PRF-5; test: Induction of apoptosis in human PLC/PRF/5 cells assessed as late apoptotic cells at 1 uM incubated for 24 hrs by annexin V staining based cell counting method (reference value: 4.81%); format: functional
[3] = tested on: PLC-PRF-5; test: Induction of cell cycle arrest in human PLC/PRF/5 cells assessed as accumulation at S phase at 0.5 uM incubated for 24 hrs by PI staining based flow cytometric analysis (reference value: 42.03%); format: functional
[4] = tested on: HepG2; test: Induction of cell cycle arrest in human HepG2 cells assessed as accumulation at G1 phase at 0.25 uM incubated for 24 hrs by PI staining based flow cytometric analysis (reference value: 37.06%); format: functional
[5] = tested on: PLC-PRF-5; test: Induction of apoptosis in human PLC/PRF/5 cells assessed as live cells at 0.25 uM incubated for 24 hrs by annexin V staining based cell counting method (reference value: 88.95%); format: functional
[6] = tested on: PLC-PRF-5; test: Induction of apoptosis in human PLC/PRF/5 cells assessed as down regulation of Bcl2 protein expression level incubated for 24 hrs by Western blot analysis; format: functional, cell-based
Outline: (§1)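 Cells were treated 24 h in DMEM with 0, 0.25, 0.5, 1.0 or 1.25 µM compound. Adherent and floating cells were lysed in RIPA on ice and protein measured by BCA. Equal protein was run on 7.5–12.5% SDS-PAGE and transferred to PVDF. Membranes were blocked in 5% milk/PBST, incubated with primary antibody overnight at 4 °C, and detected by ECL.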

[7] = tested on: HepG2; test: Induction of cell cycle arrest in human HepG2 cells assessed as accumulation at G2 phase at 1 uM incubated for 24 hrs by PI staining based flow cytometric analysis (reference value: 25.55%); format: functional
[8] = tested on: HepG2; test: Induction of cell cycle arrest in human HepG2 cells assessed as accumulation at G2 phase at 0.5 uM incubated for 24 hrs by PI staining based flow cytometric analysis (reference value: 25.55%); format: functional
[9] = tested on: HepG2; test: Induction of ROS generation in human HepG2 cells at 1 uM by DCFH-DA staining-based flow cytometric analysis relative to control; format: functional
Outline: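 Cells were treated with 0, 0.25, 0.5 or 1 µM compound, stained with 10 µM DCFH-DA for 20 min at 37 °C, washed three times, resuspended in PBS and read by flow cytometry. Data are mean ± SD of three independent experiments.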

[10] = Toxicity in nude mouse xenografted with human PLC/PRF/5 cells assessed as change in body weight at 10 mg/kg, iv administrated once every 3 days for 4 weeks; format: organism-based; settings: in vivo
Outline: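 Nude mice were inoculated subcutaneously in the right forelimb with 2 × 10⁷ PLC/PRF/5 cells in 0.2 mL saline. At about 120 mm³, mice were randomized into 3 groups of 6. Dosing was i.v. once every three days for 4 weeks, with vehicle 10% N-methylpyrrolidone/12% Tween-80/78% saline. Body weight was recorded daily.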

[11] = tested on: PLC-PRF-5; test: Induction of cell cycle arrest in human PLC/PRF/5 cells assessed as accumulation at G2 phase at 0.25 uM incubated for 24 hrs by PI staining based flow cytometric analysis (reference value: 18.05%); format: functional
[12] = tested on: PLC-PRF-5; test: Induction of apoptosis in human PLC/PRF/5 cells assessed as upregulation of cleaved caspase 3 protein expression level incubated for 24 hrs by Western blot analysis; format: functional, cell-based
Outline: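 After 24 h exposure (0, 0.25, 0.5, 1.0 and 1.25 µM), adherent plus floating cells collected, lysed in RIPA on ice 30 min, protein quantified by BCA; equal protein run on 7.5–12.5% SDS gels, transferred to PVDF, blocked 30 min in 5% milk/PBST, primary antibody overnight at 4 °C, ECL detection.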

[13] = tested on: HepG2; test: Induction of apoptosis in human HepG2 cells assessed as necrotic cells at 0.5 uM incubated for 24 hrs by annexin V staining based cell counting method (reference value: 3.40%); format: functional
[14] = tested on: PLC-PRF-5; test: Antitumour activity against human PLC/PRF/5 cells xenografted in nude mouse assessed as reduction in tumour weight at 10 mg/kg, iv administrated once every 3 days for 4 weeks relative to control; format: functional; parameters: scale not given: the % may be the effect or the level left
Outline: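 PLC/PRF/5 xenograft. 2 × 10^7 cells in 0.2 mL saline were injected s.c. into the right forelimb of nude mice. At about 120 mm3, mice were randomized into 3 groups of 6 and dosed i.v. at 10 mg/kg once every three days for 4 weeks. Vehicle was 10% N-methylpyrrolidone/12% Tween-80/78% saline. Volume (a×b²/2) and body weight were recorded daily, and tumors were excised and weighed at the end.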

[15] = tested on: HepG2; test: Induction of apoptosis in human HepG2 cells assessed as shrunken chromatin at 0.25 to 1 uM incubated for 24 hrs by Hoechst 33258 dye based fluorescence microscopic method; format: functional, cell-based
Outline: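 About 2 × 10^4 cells per well were plated overnight and treated 24 h with 0, 0.25, 0.5 or 1 µM compound. Cells were fixed in 4% paraformaldehyde for 30 min at room temperature, stained with 20 µg/mL Hoechst 33258 for 20 min at 37 °C, and imaged by fluorescence microscopy.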

[16] = tested on: HepG2; test: Induction of apoptosis in human HepG2 cells assessed as necrotic cells at 1 uM incubated for 24 hrs by annexin V staining based cell counting method (reference value: 3.40%); format: functional
[17] = tested on: RPMI-8226; test: Antiproliferative activity against human RPMI8226 cells incubated for 72 hrs by CCK8 cells; format: functional, cell-based; settings: RPMI-8226, 72 h
Outline: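 CCK-8 proliferation assay. 10,000 cells per well were preincubated 24 h at 37 °C with 5% CO2, then given compound dissolved in DMSO and incubated 72 h. CCK-8 was added for 4 h and absorbance read at 450 nm. IC50 was taken from dose-response curves as mean ± SEM of at least three independent experiments, with paclitaxel as positive control. HepG2 and L-O2 were grown in DMEM/10% FBS; A549 and RPMI-8226 in RPMI 1640/10% FBS.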

[18] = tested on: HepG2; test: Induction of mitochondrial membrane potential loss in human HepG2 cell incubated for 24 hrs by JC1 staining based fluorescence microscopic method; format: functional
Outline: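 Cells seeded in 12-well plates, cultured 12 h, treated 24 h (0, 0.25, 0.5, 1 µM). After a PBS wash, stained with JC-1 in medium for 20 min at 37 °C and washed three times. Red aggregate and green monomer fluorescence were imaged by fluorescence microscopy; the red/green ratio was taken; three independent experiments.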

[19] = tested on: HepG2; test: Induction of apoptosis in human HepG2 cells assessed as down regulation of Bcl2 protein expression level incubated for 24 hrs by Western blot analysis; format: functional, cell-based; outline: as §1
[20] = Selectivity index, ratio of IC50 for human LO2 cells to IC50 for human PLC/PRF/5 cells
Outline: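 L-O2 and PLC/PRF/5 cells were grown in DMEM with 10% FBS at 37 °C and 5% CO₂. For CCK-8 proliferation, 10,000 cells per well were pre-incubated 24 h, then exposed to compound in DMSO for 72 h. CCK-8 was added for 4 h and A450 read. IC50 came from dose–response curves; SI is IC50(L-O2)/IC50(PLC/PRF/5).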

[21] = tested on: PLC-PRF-5; test: Induction of apoptosis in human PLC/PRF/5 cells assessed as early apoptotic cells at 0.25 uM incubated for 24 hrs by annexin V staining based cell counting method (reference value: 5.65%); format: functional

## C=C1C(=O)[C@]23[C@H](OC(=O)/C=C/c4ccc(OC)cc4)[C@H]1CC[C@H]2[C@@]12CO[C@]3(O)[C@@H](O)[C@@H]1C(C)(C)CC[C@@H]2O
[1]
  Activity: 30.88%
[2]
  Activity: 36.66%
[3]
  Activity: 39.83%
[4]
  Activity: 38.04%
[5]
  Activity: 80.53%
[6]
  Activity: Dose-dependent effect
[7]
  Activity: 22.67%
[8]
  Activity: 23.84%
[9]
  fold change (FC): 3
[10]
  Activity: Non-Toxic
[11]
  Activity: 12.59%
[12]
  Activity: Dose-dependent effect
[13]
  Activity: 5.75%
[14]
  Activity: 38.1%
[15]
  Activity: Active
[16]
  Activity: 4.1%
[17]
  IC50: 8.56 µM
[18]
  Activity: Dose-dependent effect
[19]
  Activity: Dose-dependent effect
[20]
  Ratio IC50: 1.8
[21]
  Activity: 9.43%
